Source: PubChem (several laboratories)
An excerpt weighted towards active compounds, which were near 4% of everything screened.
CHO parental Ca: signal in parental CHO cells, OX1R antagonist counter-screen | parental CHO-K1, ATP-induced calcium, Fluo-8 fluorescence | inhibition, % at 5.6 µM | 0.63% of 330,000 active | AID 463079;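 active = inhibition above that plate's mean sample inhibition plus 3 SD, cut at about 26% in these data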;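 note: 0% = ATP-challenged DMSO wells and 100% = DMSO wells without ATP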
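Test system: parental CHO cells; detection: calcium-sensitive Fluo-8 fluorescence; evaluation: percent inhibition of calcium signal; also added: ATP as calcium-mobilizing challenge; repeats: one well per compound; control set: ATP-challenged DMSO wells low, unchallenged DMSO wells high; compound: single nominal dose of 5.6 µM per compound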
NTR1 agonist: NTR1 (human) agonism | AID 493036 | activation, % at 20 µM | NTR1-U2OS beta-arrestin-GFP spot imaging, agonist mode | 0.17% of 330,000 active | P30989;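 active = activation at or above 40% of the spot to cytoplasm intensity ratio, with at least 20 cells analyzed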;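 note: 0% = DMSO without peptide and 100% = 100 nM NTR1 peptide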
Target sequence (P30989 whole entry, looked up): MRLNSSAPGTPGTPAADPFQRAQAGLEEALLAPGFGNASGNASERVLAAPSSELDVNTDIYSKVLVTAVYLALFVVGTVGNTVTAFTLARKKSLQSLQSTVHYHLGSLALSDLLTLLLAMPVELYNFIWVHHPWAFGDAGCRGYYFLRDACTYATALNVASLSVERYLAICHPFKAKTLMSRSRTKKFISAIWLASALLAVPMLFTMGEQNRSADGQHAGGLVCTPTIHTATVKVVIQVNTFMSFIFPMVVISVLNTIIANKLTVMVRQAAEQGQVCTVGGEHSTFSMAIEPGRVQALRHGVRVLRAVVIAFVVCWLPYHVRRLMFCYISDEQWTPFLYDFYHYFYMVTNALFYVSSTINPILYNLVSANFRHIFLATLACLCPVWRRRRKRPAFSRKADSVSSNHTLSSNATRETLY
OX1R antag-1: human HCRTR1 antagonism | O43613 | CHO/OX1R cells, Fluo-8 calcium fluorescence, orexin A | inhibition, % at 5 µM | 0.43% of 330,000 active;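 active = inhibition above its plate's threshold, mean inhibition of all tested compounds on the plate plus 3 SD, cut at about 37% in these data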;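 note: 0% = orexin A challenge wells and 100% = SB-334867-A antagonist wells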
OX1R antag-2: antagonists of human orexin 1 receptor (OX1R); O43613; OX1R-expressing cells, FRET antagonist read-out; inhibition, % at 6.6 µM; 1.8% of 330,000 active; AID 485270; in the data active = inhibition mostly above about 38%, no sharp cut-off; inactive = mostly below about 40%;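 note: 0% = agonist challenge alone and 100% = reference antagonist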
TAAR1 agonist: human TAAR1 agonism. 0.99% of 360,000 active. CHO RD-HGA16 TAAR1, Fluo-8 calcium fluorescence; vehicle wells 0%, saturating PEA agonist 100%. Q96RJ0. activation, % at 3 µM. AID 624467;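 active = activation above the mean activation of all test compounds in the run plus 3 SD, cut at about 38% in these data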
Target sequence (Q96RJ0 whole entry, looked up): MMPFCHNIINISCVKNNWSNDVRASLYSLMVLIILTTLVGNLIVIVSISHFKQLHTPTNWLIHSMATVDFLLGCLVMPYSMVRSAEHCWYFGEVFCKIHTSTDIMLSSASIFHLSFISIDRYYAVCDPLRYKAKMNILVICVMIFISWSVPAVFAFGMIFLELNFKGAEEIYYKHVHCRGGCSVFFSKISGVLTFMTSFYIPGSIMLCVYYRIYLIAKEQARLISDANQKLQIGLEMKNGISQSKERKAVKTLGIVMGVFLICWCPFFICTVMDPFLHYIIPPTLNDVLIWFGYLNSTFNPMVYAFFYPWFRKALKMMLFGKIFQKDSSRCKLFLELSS
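System: CHO RD-HGA16 cells carrying human TAAR1 plus Gα16; Incubation: 17-24 h seeding, 75 min 37 °C dye, 30 min RT; Measured by: Fluo-8 fluorescence, 5 s baseline then 140 s kinetic read; Control set: DMSO and PEA EC100; Replication: single well for each compound.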
TAAR1 antag: human TAAR1 antagonism | Q96RJ0 | CHO RD-HGA16 TAAR1, Fluo-8 calcium fluorescence, antagonist | inhibition, % at 3 µM | 1.5% of 360,000 active;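 active = inhibition above a per-plate cutoff, the mean inhibition of test compounds on that plate plus 3 SD, cut at about 49% in these data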;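 note: 0% = DMSO plus EC80 beta-PEA response and 100% = DMSO alone without agonist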
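System: RD-HGA16 CHO cells with stable hTAAR1 and Gα16 | Probe or stimulus: EC80 β-phenethylamine stimulus | Dosing: 3 µM, single point | Times: Dye loading 75 min at 37 °C, then 30 min room temperature | Measured by: Fluo-8 calcium-sensitive fluorescence | Read-out basis: % inhibition of agonist calcium response | Replicates: n of 1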
TAAR1 ag conf: human TAAR1 agonism, confirmed. shares compounds with TAAR1 agonist. CHO RD-HGA16 TAAR1, Fluo-8 calcium fluorescence; scaled: DMSO 0%, maximal phenethylamine 100%. activation, % at 3 µM. 82% of 2,400 active;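 active = activation above a cutoff set at the run's mean compound activation plus 3 SD, cut at about 39% in these data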
Ga16 ag counter: counter-screen for TAAR1 agonists: nonselective agonists in parental cells; activation, % at 3 µM; CHO-Ga16 parental, Fluo-8 calcium fluorescence; normalized to maximal ATP response, DMSO zero; shares compounds with TAAR1 agonist; 50% of 2,400 active; AID 651787;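 active = activation above the run cutoff, the mean activation over all tested wells plus 3 SD, cut at about 12% in these data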;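 note: 0% = DMSO wells and 100% = maximal ATP response on the peak over basal ratio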
TAAR1 desensitize: counter-screen for human TAAR1 agonists: agonists that desensitize TAAR1; shares compounds with TAAR1 agonist; CHO RD-HGA16 hTAAR1, Fluo-8 calcium, beta-PEA response inhibition; inhibition, % at 3 µM; 46% of 2,400 active;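 active = inhibition above the run cutoff, the mean inhibition of all test compounds plus 3 SD, cut at about 49% in these data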;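 note: beta-PEA stimulus applied at its EC80; loss of beta-PEA calcium signal after compound pretreatment read as receptor desensitization; 0% = DMSO with beta-PEA at EC80 and 100% = DMSO alone without agonist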
Ga16 antag count: counter-screen for TAAR1 agonists: nonselective Ga16 antagonists | 39% of 2,400 active | shares compounds with TAAR1 agonist | CHO-Ga16 ATP-induced calcium, Fluo-8 fluorescence | inhibition, % at 3 µM | AID 651952;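 active = inhibition above the plate's mean compound inhibition plus 3 SD, computed per plate, cut at about 22% in these data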;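 note: 0% = EC80 ATP with DMSO and 100% = DMSO wells without ATP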
Numbers without * were called inactive; nt = not tested or not shown.

SMILES	CHO parental Ca	NTR1 agonist	OX1R antag-1	OX1R antag-2	TAAR1 agonist	TAAR1 antag	TAAR1 ag conf	Ga16 ag counter	TAAR1 desensitize	Ga16 antag count
Cc1ccc(-c2cc(C(=O)Nc3cc(C(=O)O)ccc3C)c3ccccc3n2)cc1	-7.5	3.0	-13.1	19.3	11.0	15.7	nt	nt	nt	nt
CCC(C(=O)Nc1ccc(C)cc1)c1ccccc1 (stereo unspecified)	-8.1	-0.1	-4.6	29.0	2.6	-10.1	nt	nt	nt	nt
CCOc1ccc(-c2c(C(=O)N/N=C(\C)c3ccco3)nnn2-c2nonc2N)cc1	-9.7	0.8	-11.7	14.0	115.0*	1.0	101.3*	66.6*	18.3	9.5
COc1cccc(C(=S)N2CCCC2)c1OC	-0.9	0.0	-4.3	22.2	2.0	-3.2	nt	nt	nt	nt
CCC(=O)c1ccc(OCC(=O)Nc2nc(C)cs2)cc1	-13.2	1.5	0.4	10.0	4.0	3.8	nt	nt	nt	nt
COc1ccc(-c2csc(Nc3ccc(S(N)(=O)=O)cc3)n2)cc1	11.0	7.7	4.6	10.4	10.4	6.4	nt	nt	nt	nt
CCOC(=O)CSc1c(-c2ccc(Cl)cc2)[nH]c2ccccc12	3.0	11.0	-33.2	25.5	-0.1	37.5	nt	nt	nt	nt
COc1ccc(NC(=O)N2CCc3ccccc3C2)cc1OC	-0.7	-1.2	-10.4	4.0	58.9*	-13.7	66.0*	2.9	12.0	0.9
COc1ccc(OC)c(NC(=O)N2CCc3ccccc3C2)c1	-17.4	-0.1	-27.4	10.4	43.5*	-13.1	56.6*	1.2	8.8	11.2
O=C(NN1C(=O)C2C3C=CC(C3)C2C1=O)c1ccncc1 (stereo unspecified)	-9.5	1.5	3.8	4.0	1.2	-15.3	nt	nt	nt	nt
COc1ccc(NC(=O)COC(=O)c2cc(OC)c(OC)c(OC)c2)c([N+](=O)[O-])c1	-15.3	1.5	-21.1	26.7	4.1	-8.6	nt	nt	nt	nt
Cc1ccc(Cl)c2sc(NC(=O)C3=COCCO3)nc12	-13.9	2.5	-0.4	13.6	60.8*	11.1	12.7	20.1*	10.7	12.6
O=[N+]([O-])c1ccc(SN2CCCCC2)c([N+](=O)[O-])c1	nt	nt	nt	nt	0.9	0.9	nt	nt	nt	nt
COC(=O)C1=C(C)N(Cc2ccccc2C(F)(F)F)C(=NCC2CC2)NC1c1ccc(F)cc1 (stereo unspecified)	nt	nt	nt	nt	17.6	-1.4	nt	nt	nt	nt
N/C(Cc1ccc(Cl)cc1Cl)=N\OC(=O)c1ccc(Br)o1	-2.0	9.5	-25.5	6.5	3.0	16.3	nt	nt	nt	nt
CN(c1cccc(NC(=O)Nc2cccc(Cl)c2)c1)S(C)(=O)=O	73.4*	3.8	71.7*	98.2*	42.6*	19.4	36.8	9.2	31.6	29.0*
COc1ccc(NC(=O)N2CCc3ccccc3C2)c(OC)c1	0.6	0.5	-14.1	12.5	44.0*	19.5	47.7*	-0.3	-10.1	-4.0
O=C(O)C1C2C=CC(C2)C1C(=O)NCCCc1ccccc1 (stereo unspecified)	10.5	0.7	6.7	3.8	76.1*	28.5	79.6*	0.8	30.9	2.7
Cc1ccc(S(=O)(=O)N2CCCCC2)cc1NC(=O)c1cncc(Br)c1	nt	-0.2	nt	nt	6.5	-6.5	nt	nt	nt	nt
CCCCNc1ccc(C(CC(N)=O)NC(=O)Cc2cccc3ccccc23)cc1[N+](=O)[O-] (stereo unspecified)	-6.9	-0.5	-20.6	6.2	6.7	4.2	nt	nt	nt	nt
N/C(=N\OC(=O)c1ccc2c(c1)OCO2)c1cccc(Br)c1	15.1	1.6	3.9	14.4	-0.3	-4.7	nt	nt	nt	nt
c1ccc(-c2nnc3n2CCCC3)cc1	-4.2	0.1	-20.6	-0.2	3.3	3.5	nt	nt	nt	nt
Fc1cc(F)c(C2SCCN2C(=S)Nc2cccc(C(F)(F)F)c2)c(F)c1 (stereo unspecified)	-3.8	9.5	-0.1	-3.9	66.3*	2.8	51.8*	31.0*	56.1*	38.4*
CC1=C(C)CS(=O)N(S(=O)(=O)c2ccccc2)C1 (stereo unspecified)	-13.2	9.4	-7.7	18.9	72.8*	9.1	67.7*	32.8*	22.9	20.7
CC(C)N(C)CCOC(=O)/C=C/c1ccccc1	0.8	nt	-12.0	8.1	72.6*	54.2*	2.6	0.1	11.2	-0.2
SMILES	CHO parental Ca	NTR1 agonist	OX1R antag-1	OX1R antag-2	TAAR1 agonist	TAAR1 antag	TAAR1 ag conf	Ga16 ag counter	TAAR1 desensitize	Ga16 antag count
COc1ccc(CC(N)c2csc(NC(=O)CCc3ccccc3)n2)cc1 (stereo unspecified)	nt	nt	nt	nt	61.9*	59.3*	31.2	27.9*	40.4	37.5*
O=C(CSc1ccccc1)Nc1ccc(C(=O)Nc2ccc(O)cc2)cc1	nt	3.4	nt	nt	75.2*	27.3	1.1	-0.3	2.8	13.6
S=C(Nc1cc(Cl)cc(Cl)c1)NC1CCN(Cc2ccccc2)CC1	nt	52.4*	nt	nt	64.4*	19.8	57.6*	32.0*	53.2*	45.9*
O=C(O)C1C2C=CC(C2)C1C(=O)NCCc1ccccc1 (stereo unspecified)	-6.9	0.1	-2.8	11.1	84.5*	91.8*	96.2*	2.0	94.3*	2.2
CC(Cc1cccs1)NC(=O)Nc1ccc(F)cc1 (stereo unspecified)	1.4	-1.1	-1.6	23.9	48.7*	-3.1	81.7*	2.5	21.1	1.5
COc1ccc(NC(=O)C(=O)NCC(c2ccco2)N2CCc3ccccc3C2)cc1OC (stereo unspecified)	-21.5	0.7	-39.9	14.8	56.0*	-10.3	47.9*	2.4	15.9	11.6
O=C(COc1ccccc1)NNC(=O)c1cc2ccccc2oc1=O	-4.6	-2.2	-21.2	23.4	45.3*	0.9	71.8*	3.4	43.4	6.1
CCCNC(=O)COc1coc(CN2CCN(c3ccccc3F)CC2)cc1=O	-0.2	-0.9	-1.3	2.2	0.6	-3.8	nt	nt	nt	nt
O=C(Nc1ccncc1)Nc1ccccn1	-4.2	-1.2	-9.3	8.7	2.9	-9.5	nt	nt	nt	nt
CCOC(=O)C1CCN(C(=O)c2cc3cc4ccc(OC)cc4nc3o2)CC1	-21.9	0.5	-17.7	12.8	1.2	4.0	nt	nt	nt	nt
O=C1C(=O)c2cccnc2-c2ncccc21	nt	nt	nt	nt	21.7	3.7	nt	nt	nt	nt
Cc1cc(C)c(OCC(=O)Nc2ccccc2N2CCOCC2)c(C)c1	41.3*	23.4	43.9*	2.7	61.1*	54.7*	43.2*	34.1*	55.6*	51.6*
